Assay results of several laboratories.
Compare with care: the assays were run in different laboratories.
Effect on: cell growth or viability

N.N.[Cl][Pt][Cl]
EC50 (SK-MEL-28; resazurin; dark): 2.8 µM

CCCCCCCSc1ccc(CC(C)NCC(O)c2cccc(Cl)c2)cc1 (stereo not drawn)
IC50 (HEK293): > 10 µM

N.N.[Cl][Pt][Cl]
IC50 (HEK293; MTT; 72 h): 28.4 µM

N.N.[Cl][Pt][Cl]
IC50 (NCI-H1975; MTT; 72 h): 6 µM

CNCCN(C)C(=O)Oc1c(Cl)c(C)nc(C)c1-c1ccc(Oc2ccc(OC(F)(F)F)cc2)cc1
IC50 (HEK293): > 10 µM

Cc1cccc(-n2ncc(Cl)c(Cl)c2=O)c1
IC50 (NCI-H1975; resazurin; 96 h): 0.14 µM

Cc1c(C)c2c(c(C)c1O)CC[C@](C)(C(=O)NC1CCC(CN3CCC(c4c[nH]c5ccccc45)CC3)CC1)O2 (stereo partly drawn)
IC50 (HEK293): > 10 µM

Cc1ccc2c(CNCC3(N4CCCC4)COC3)c[nH]c2c1
viability (T98G; 30 µM; 48 h): 98.5%

Cc1cc(O)cc2c(C3CCN(CC4CCN(C(=O)/C=C/c5ccc(Cl)c(Cl)c5)CC4)CC3)c[nH]c12
IC50 (HEK293): > 10 µM

Cc1cccc(-c2cccc(C)n2)n1.Cc1cccc(-c2cccc(C)n2)n1.F[P-](F)(F)(F)(F)F.F[P-](F)(F)(F)(F)F.[Ru+2].c1ccc2cc(-c3nc4c5cccnc5c5ncccc5c4[nH]3)ccc2c1
EC50 (SK-MEL-28; resazurin; dark): 31.8 µM

Cc1cccc2[nH]cc(CNCC3(N4CCCC4)COC3)c12
viability (T98G; 30 µM; 48 h): 60.1%

O=S(=O)([O-])C(F)(F)F.OCc1ccnc(-c2cc(CO)ccn2)c1.[Ru+2].c1cc[cH-]c1.c1ccc(P(c2ccccc2)c2ccccc2)cc1
IC50 (HEK293; MTT; 48 h): 6.7 µM
